# In ChEMBL document CHEMBL1142952, “Design, synthesis, and activity of 2-imidazol-1-ylpyrimidine derived inducible nitric oxide synthase dimerization inhibitors” (J Med Chem, 2007):
# Activity calls are given as the source filed them. No rule for the calls is given here.
# What was measured:
# Sf9 [1] = assay: Selectivity ratio, IC50 for ecNOS/IC50 for iNOS using tetracycline-induced system in SF9 cells; format: cell-based; settings: Homo sapiens
# Outline: (§1)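 SF9 cells carrying a tetracycline-induced system expressing one NOS isoform (iNOS, ecNOS or bcNOS); cellular NO formation inhibition measured, compounds up to 10 µM.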
# [2] = molecular target: Nitric oxide synthase, inducible (Homo sapiens, UniProt P35228); assay: Inhibition of cytokine-induced iNOS expressed in human A172 cells assessed as inhibition of NO formation; format: cell-based, A 172
# [3] = molecular target: Nitric oxide synthase, inducible (Rattus norvegicus) (UniProt Q06518); assay: Activity against rat cerebellum iNOS upto 1 uM
# BSC-1 [4] = assay: Selectivity ratio, IC50 for bcNOS/IC50 for iNOS using vaccinia virus-induced system in BSC1 cells; format: cell-based; settings: Homo sapiens
# Outline: (§2)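 For each compound, the IC50 against bcNOS (b/i) or ecNOS (e/i) is divided by the iNOS IC50 from the same BSC-1 vaccinia system.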
# Sf9 [5] = assay: Selectivity ratio, IC50 for bcNOS/IC50 for iNOS using tetracycline-induced system in SF9 cells; format: cell-based; settings: Homo sapiens; outline: as §1
# [6] = Inhibition of tetracycline system-induced human NOS expressed in SF9 cells; outline: as §1
# BSC-1 [7] = assay: Selectivity ratio, IC50 for ecNOS/IC50 for iNOS using vaccinia virus-induced system in BSC1 cells; format: cell-based; settings: Homo sapiens; outline: as §2
# [8] = Inhibition of vaccinia virus system-induced human NOS expressed in BSC1 cells; format: cell-based; settings: bsc-1
# Sequence of Nitric oxide synthase, inducible (Rattus norvegicus) (Q06518 whole entry): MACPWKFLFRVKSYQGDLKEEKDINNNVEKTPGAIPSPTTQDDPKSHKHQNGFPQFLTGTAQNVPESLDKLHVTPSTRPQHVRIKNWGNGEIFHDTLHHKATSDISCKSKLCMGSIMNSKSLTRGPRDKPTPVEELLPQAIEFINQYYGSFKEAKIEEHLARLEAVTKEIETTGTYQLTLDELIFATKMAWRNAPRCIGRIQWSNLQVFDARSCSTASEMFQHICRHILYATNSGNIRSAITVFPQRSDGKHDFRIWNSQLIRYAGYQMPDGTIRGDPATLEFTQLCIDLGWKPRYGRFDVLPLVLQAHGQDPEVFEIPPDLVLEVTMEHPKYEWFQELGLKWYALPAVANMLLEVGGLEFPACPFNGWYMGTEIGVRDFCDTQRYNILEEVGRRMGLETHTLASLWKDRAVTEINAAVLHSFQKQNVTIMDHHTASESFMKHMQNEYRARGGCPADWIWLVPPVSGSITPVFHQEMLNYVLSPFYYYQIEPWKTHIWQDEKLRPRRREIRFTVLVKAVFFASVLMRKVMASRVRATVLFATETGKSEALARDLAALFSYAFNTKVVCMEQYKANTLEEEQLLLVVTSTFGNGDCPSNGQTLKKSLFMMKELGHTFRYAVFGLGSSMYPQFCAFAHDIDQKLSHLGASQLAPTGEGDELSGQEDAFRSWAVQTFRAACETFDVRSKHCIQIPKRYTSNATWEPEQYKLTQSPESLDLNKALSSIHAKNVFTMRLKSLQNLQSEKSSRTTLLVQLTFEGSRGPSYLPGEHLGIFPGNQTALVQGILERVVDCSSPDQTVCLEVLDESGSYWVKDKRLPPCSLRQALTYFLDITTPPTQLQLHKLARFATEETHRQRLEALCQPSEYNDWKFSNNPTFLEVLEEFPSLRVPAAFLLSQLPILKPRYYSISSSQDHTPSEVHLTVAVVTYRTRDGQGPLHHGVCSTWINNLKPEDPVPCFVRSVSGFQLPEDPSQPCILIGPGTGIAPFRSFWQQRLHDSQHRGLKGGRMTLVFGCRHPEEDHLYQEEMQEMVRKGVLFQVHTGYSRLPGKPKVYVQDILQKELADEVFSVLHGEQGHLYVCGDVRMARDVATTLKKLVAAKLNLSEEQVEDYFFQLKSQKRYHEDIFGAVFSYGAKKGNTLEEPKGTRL
# Sequence of Nitric oxide synthase, inducible (P35228 whole entry): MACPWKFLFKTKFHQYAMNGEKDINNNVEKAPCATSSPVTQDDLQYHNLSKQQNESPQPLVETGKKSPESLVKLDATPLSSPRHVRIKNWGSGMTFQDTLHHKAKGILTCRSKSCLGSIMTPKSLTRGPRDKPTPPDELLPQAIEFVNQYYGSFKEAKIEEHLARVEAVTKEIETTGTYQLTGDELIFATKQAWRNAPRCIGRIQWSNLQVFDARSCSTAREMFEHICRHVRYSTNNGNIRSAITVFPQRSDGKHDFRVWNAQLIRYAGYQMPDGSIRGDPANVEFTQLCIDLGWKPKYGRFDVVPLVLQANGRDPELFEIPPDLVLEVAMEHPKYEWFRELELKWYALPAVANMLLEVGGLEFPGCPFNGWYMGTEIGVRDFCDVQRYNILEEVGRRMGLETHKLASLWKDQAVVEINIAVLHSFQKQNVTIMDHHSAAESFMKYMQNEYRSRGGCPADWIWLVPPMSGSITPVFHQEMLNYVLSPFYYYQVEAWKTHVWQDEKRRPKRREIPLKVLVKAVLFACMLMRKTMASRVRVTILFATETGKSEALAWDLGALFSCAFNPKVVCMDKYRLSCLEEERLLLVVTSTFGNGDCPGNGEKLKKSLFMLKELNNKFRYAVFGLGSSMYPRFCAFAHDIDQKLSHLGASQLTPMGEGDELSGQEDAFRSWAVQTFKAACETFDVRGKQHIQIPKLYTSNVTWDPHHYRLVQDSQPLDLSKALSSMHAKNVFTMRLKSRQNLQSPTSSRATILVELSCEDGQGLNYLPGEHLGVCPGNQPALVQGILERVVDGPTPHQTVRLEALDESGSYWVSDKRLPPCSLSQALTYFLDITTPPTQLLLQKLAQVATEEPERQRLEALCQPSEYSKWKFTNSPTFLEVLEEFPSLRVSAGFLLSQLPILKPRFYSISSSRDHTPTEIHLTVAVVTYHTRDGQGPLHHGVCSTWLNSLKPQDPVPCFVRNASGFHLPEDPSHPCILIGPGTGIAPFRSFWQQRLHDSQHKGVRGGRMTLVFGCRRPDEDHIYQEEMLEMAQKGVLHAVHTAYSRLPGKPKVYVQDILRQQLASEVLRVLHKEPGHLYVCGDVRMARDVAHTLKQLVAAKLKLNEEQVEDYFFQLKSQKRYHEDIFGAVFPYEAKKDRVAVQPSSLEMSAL
Compound,Ratio IC50 (Sf9 [1]),IC50 [2] [nM],Activity [3],Ratio IC50 (BSC-1 [4]),Ratio IC50 (Sf9 [5]),IC50 [6] [nM],Ratio IC50 (BSC-1 [7]),IC50 [8] [nM]
O=C(NCCc1ccc2c(c1)OCO2)[C@H]1CCCN1c1ccnc(-n2ccnc2)n1,181,0.48,inactive,19,74,11,> 2000,25
CCc1cc(N2CCC[C@@H]2CC(=O)NCc2ccc3c(c2)OCO3)nc(-n2ccnc2)n1,65,0.13,inactive,15,18,7.1,7800,7.5
O=C(CC1CN(C(=O)Oc2ccccc2)CCN1c1ccnc(-n2ccnc2)n1)NCc1ccc2c(c1)OCO2 (stereo not given),–,1.4,inactive,5,–,–,700,16
O=C(CC1CN(Cc2ccco2)CCN1c1ccnc(-n2ccnc2)n1)NCc1ccc2c(c1)OCO2 (stereo not given),–,0.58,inactive,2,–,–,1100,13
COC(=O)N1CCN(c2cc(C)nc(-n3ccnc3)n2)CC1CC(=O)NCc1ccc2c(c1)OCO2 (stereo not given),–,5.4,inactive,50,–,–,> 200,420
COc1ccc(CCNC(=O)CC2CCCCN2c2ccnc(-n3ccnc3)n2)cc1 (stereo not given),–,3.5,inactive,8,–,–,> 1000,42
O=C(CC1CN(c2cccc(F)n2)CCN1c1ccnc(-n2ccnc2)n1)NCc1ccc2c(c1)OCO2 (stereo not given),–,0.28,inactive,6,–,–,850,10
Cc1cc(N2CCN(C(=O)C(C)C)[C@H](CC(=O)NCc3ccc4c(c3)OCO4)C2)nc(-n2ccnc2)n1,74,0.75,inactive,29,80,130,> 400,350
O=C(CC1CN(C(=O)COCc2ccccc2)CCN1c1ccnc(-n2ccnc2)n1)NCc1ccc2c(c1)OCO2 (stereo not given),–,0.5,inactive,11,–,–,1220,28
COC(=O)N1CCN(c2ccnc(-n3ccnc3)n2)[C@@H](CC(=O)NCc2ccc3c(c2)OCO3)C1,32,0.24,inactive,6,16,10,1100,18
O=C(CC1CN(Cc2ccccc2)CCN1c1ccnc(-n2ccnc2)n1)NCc1ccc2c(c1)OCO2 (stereo not given),–,1,inactive,7,–,–,770,13
O=C(C[C@H]1CCCN1c1ccnc(-n2ccnc2)n1)NCc1ccc2c(c1)OCO2,47,0.28,inactive,5,6,5.5,2900,5.6
